Measured values collected from several papers.
Protocols differ between the studies behind these lines.
Effect on: cell growth or viability

O=C(Nc1ccc(Br)cc1)Nc1nc2cc(-c3ccc4ncn(Cc5ccccc5)c(=O)c4c3)ccc2s1
IC50 (PC-9; MTT; 72 h): > 20 µM

O=C(NO)c1ccc(Cn2cnc3c(Nc4ccc(F)c(Cl)c4)ncnc32)cc1
IC50 (Raji; MTT; 72 h): 0.87 µM

O=C1CCC(N2C(=O)c3cccc4c(Cc5cnn(C6CCNCC6)c5)ccc2c34)C(=O)N1 (stereo not shown)
IC50 (NCI-H929): 0.00016 µM

CN1CCC(NC2CCc3[nH]c4c(C(N)=O)ccc(-c5ccccc5Cl)c4c3C2)CC1 (stereo not shown)
IC50 (DOHH-2; 96 h): 0.0247 µM

O=C1C(=Nc2ccccc2I)c2ccccc2N1Cc1cccc(Cl)c1
IC50 (HCT-116; MTT; 48 h): 4.86 µM

Cc1nc(Nc2ncc(C(=O)Nc3c(C)cccc3Cl)s2)cc(N2CC[C@H](O)C2)n1
IC50 (JVM13; ATP luminescence; 72 h): > 10 µM

COc1ccc(Nc2ncnc3c2ncn3Cc2ccc(C(=O)NO)cc2)cc1
IC50 (Raji; MTT; 72 h): 0.43 µM

O=C1CCC(N2C(=O)c3cccc4c(Cc5cnn(C6CCN(C(=O)CO)CC6)c5)ccc2c34)C(=O)N1 (stereo not shown)
IC50 (NCI-H929): 0.00016 µM

COc1cccc(NC(=O)Nc2nc3cc(-c4ccc5ncn(CCC6CCCCC6)c(=O)c5c4)ccc3s2)c1
IC50 (PC-9; MTT; 72 h): > 20 µM

O=C1CCC(N2C(=O)c3cccc4c(Cc5cnn(C6CCN(C(=O)C7(O)CC7)CC6)c5)ccc2c34)C(=O)N1 (stereo not shown)
IC50 (NCI-H929): 9e-05 µM

COc1cccc(NC(=O)Nc2nc3cc(-c4ccc5ncn(CC(=O)N6CCOCC6)c(=O)c5c4)ccc3s2)c1
IC50 (PC-9; MTT; 72 h): > 20 µM

O=C1CCC(N2C(=O)c3cccc4c(Cc5ccc(CN6CCNCC6)cc5)ccc2c34)C(=O)N1 (stereo not shown)
IC50 (NCI-H929): 0.00073 µM

COc1ccc(Nc2ncnc3c2ncn3Cc2ccc(C(=O)Nc3ccccc3N)cc2)cc1
IC50 (Raji; MTT; 72 h): 11 µM

COc1cc(C2C3=C(Nc4nc(SC)[nH]c(=O)c42)c2ccccc2C3=O)ccc1O (stereo not shown)
IC50 (SK-OV-3; MTT; 72 h): > 1000 µM

CN(C)CCn1cnc2ccc(-c3ccc4sc(NC(=O)Nc5ccc(F)cc5)nc4c3)cc2c1=O
IC50 (PC-9; MTT; 72 h): 4.87 µM

O=C1CCC(N2C(=O)c3cccc4c(Cc5ccc(CN6CCNCC6)nc5)ccc2c34)C(=O)N1 (stereo not shown)
IC50 (NCI-H929): 0.0135 µM

COc1cc(C2C3=C(COC3=O)N(CCO)c3cc4c(cc32)CCC4)cc(OC)c1OC (stereo not shown)
IC50 (EMT6; ATP luminescence; 48 h): 0.18 µM

O=C(NO)c1ccc(Cn2cnc3c(Nc4ccc(Cl)cc4)ncnc32)cc1
IC50 (Raji; MTT; 72 h): 0.36 µM

O=C(Nc1cccc(F)c1)Nc1nc2cc(-c3ccc4ncn(Cc5ccccc5)c(=O)c4c3)ccc2s1
IC50 (PC-9; MTT; 72 h): > 20 µM

Cc1cccc(N=C2C(=O)N(Cc3ccccc3)c3ccccc32)c1
IC50 (HCT-116; MTT; 48 h): 2.72 µM

CCCC(=O)Nc1nc2cc(-c3ccc4ncn(Cc5ccccc5)c(=O)c4c3)ccc2s1
IC50 (PC-9; MTT; 72 h): > 20 µM

O=C1CCC(N2C(=O)c3cccc4c(Cc5cnn(C6CCN(C(=O)CS)CC6)c5)ccc2c34)C(=O)N1 (stereo not shown)
IC50 (NCI-H929): 0.00123 µM
